Screening results: PubChem BioAssay, several laboratories
Shown are actives, neighbours in structure and some others; about 5.8% of the full set was active somewhere.
KCC2 mod: modulators of human KCC2 chloride dependent transport | Q9H2X9 | KCC2 cells, thallium flux FluoZin-2 fluorescence | B-score of Tl+ flux slope (higher = more flux/activation; lower = inhibition) at 10 µM | actives 2.2% (n = 190,000) | AID 1456;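 active = thallium flux slope and its plate-corrected score both differing from the plate sample mean at a set confidence after two filtering rounds, in either direction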;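 note: slope of fluorescence scaled to starting intensity during 10 to 20 s after thallium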
RBBP9 inh: blocks human serine hydrolase RBBP9. actives 0.2% (n = 220,000). O75884. inhibition, % at 7.94 µM. recombinant RBBP9, FP-Rh probe fluorescence polarization. AID 1515;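 active = inhibition above the campaign mean of all tested compounds plus 3 SD, cut at about 14% in these data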
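Material: RBBP9 protein. Amount: RBBP9 at 2.5 µM in dispensed solution, before mixing. Schedule: 30 min then 45 min, 25 °C. Medium: Tris buffer pH 8.0, NaCl, Pluronic. Measured by: fluorescence polarization. Measure: percent inhibition from mP, scaled between DMSO and no-protein wells. Replication: one well per compound.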
ROMK mod: human ROMK K+ channel modulation, primary screen. Tet-inducible ROMK, thallium flux fluorescence; actives lie on both sides. B-score at 10 µM. actives 2% (n = 130,000). AID 1918;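 active = signal ratio slope over the read window, or its plate-corrected B-score, at least 3 SD from the plate mean, either direction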;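 note: B-score of the F/F0 ratio slope over 7 to 12 s after thallium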
14-3-3 Bad inh: disrupts binding of bovine 14-3-3 zeta to phospho-Bad peptide; P63103; TR-FRET 14-3-3zeta/Dy647-pBad peptide displacement, 1 h; inhibition, % at 21.7 µM; actives 0.71% (n = 220,000); AID 781;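 active = inhibition above about 70%, limit read from the data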
Target sequence (P63103 whole entry, looked up): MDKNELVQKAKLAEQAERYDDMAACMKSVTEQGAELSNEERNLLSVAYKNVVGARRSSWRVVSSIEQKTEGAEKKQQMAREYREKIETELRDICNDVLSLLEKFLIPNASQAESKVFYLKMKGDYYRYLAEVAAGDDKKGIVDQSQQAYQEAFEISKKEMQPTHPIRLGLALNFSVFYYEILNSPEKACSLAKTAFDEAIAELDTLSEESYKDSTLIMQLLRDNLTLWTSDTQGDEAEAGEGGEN
p47phox inh: inhibitors of human p47phox binding; P14598; p47phox/p22phox peptide binding, fluorescence polarization, 2 h; inhibition, % at 24.7 µM; actives 0.53% (n = 220,000); AID 1274;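 active = inhibition above about 30%, limit read from the data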
Target sequence (P14598 whole entry, looked up): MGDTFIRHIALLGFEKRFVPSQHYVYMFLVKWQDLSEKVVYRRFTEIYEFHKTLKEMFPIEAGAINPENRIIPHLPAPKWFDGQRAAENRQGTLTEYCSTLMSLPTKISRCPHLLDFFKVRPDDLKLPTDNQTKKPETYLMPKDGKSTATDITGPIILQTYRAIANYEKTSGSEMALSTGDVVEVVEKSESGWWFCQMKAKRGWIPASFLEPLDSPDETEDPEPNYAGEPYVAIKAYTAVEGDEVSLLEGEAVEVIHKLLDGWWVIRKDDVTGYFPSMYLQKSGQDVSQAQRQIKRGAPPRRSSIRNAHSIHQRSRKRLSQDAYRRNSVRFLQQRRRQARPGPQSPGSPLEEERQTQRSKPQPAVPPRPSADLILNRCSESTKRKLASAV
WT yeast gro inh: growth inhibition of WT yeast, mitochondrial fusion screen. mitochondrial fusion phenotypic screen, WT strain. inhibition, % at 10 µM. actives 2.1% (n = 190,000); in the data active = inhibition above about 58%; tested in S. cerevisiae
ROMK retest: retested hit modulating human ROMK potassium channel. shares compounds with ROMK mod. ROMK thallium flux, fluorescence ratio; active compounds read low. normalized thallium flux (F/F0 slope) at 10 µM. actives 54% (n = 3,000). AID 1917;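 active = Flux at 10 µM at least 3 SD below or above vehicle control mean in one or both replicates; inconclusive = no clear call, values can overlap the other calls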
Each line names hits and unclear results; the compound was inactive in the other large screens (follow-up assays come after a bar, where shown).

COCCCNC(=O)c1c(N)n(/N=C/c2cccnc2)c2nc3ccccc3nc12	none | ROMK retest inconclusive
Cc1cnccc1CNC(=O)CC1C(=O)NCCN1CC(C)(C)C (stereo not drawn)	none
N#C/C(=C\c1cccc([N+](=O)[O-])c1)c1nnc2n1CCCCC2	ROMK mod -4.4 | ROMK retest 0.046
CCN1C(=O)/C(=C/C=C2/CCCN2C)OC1=S	ROMK mod -4.9 | ROMK retest 0.064
O=C(c1nnsc1S(=O)c1ccc(Cl)cc1)N1CCOCC1 (stereo not drawn)	ROMK mod -6.3 | ROMK retest 0.052
COC(C(=O)NNC(=O)CCc1ccccc1)c1ccccc1 (stereo not drawn)	none
Cc1ccc(C2C(C(=O)c3cccs3)=C(O)C(=O)N2c2nnc(C)s2)cc1 (stereo not drawn)	none | ROMK retest 0.052
O=C(N/N=C/c1ccc(O)cc1)c1cc(C23CC4CC(CC(C4)C2)C3)[nH]n1	none (no result: ROMK mod, WT yeast gro inh) | ROMK retest inactive
O=S(=O)(Cc1ccccc1)Nc1ccc(S(=O)(=O)NCC2CCCO2)cc1 (stereo not drawn)	none (no result: KCC2 mod, ROMK mod) | ROMK retest inactive
CCOc1ccc2[nH]c(=O)c(CN(CCO)C(c3nnnn3C3CCCCC3)C(C)C)cc2c1 (stereo not drawn)	ROMK mod -2.4 | ROMK retest 0.059
O=C(CCS(=O)(=O)c1ccccc1)Nc1cccc2c1C(=O)NC2=O	none (no result: p47phox inh)
CCC(C)NC(=O)CCc1nc2ccccc2n1-c1ccccc1 (stereo not drawn)	none (no result: ROMK mod)
COC(=O)[C@@]1(Cc2ccc(F)cc2)[C@H]2c3cc(C(=O)N4CCCC4)n(CCc4ccc(O)c(O)c4)c3C[C@H]2CN1C(=O)c1ccccc1	none | ROMK retest inconclusive
COC(=O)c1ccccc1-c1ccc(/C=N/Nc2nc(N3CCCC3)nc(N3CCCC3)n2)o1	none (no result: ROMK mod, WT yeast gro inh) | ROMK retest inconclusive
O=C(c1ccco1)N1CCN(S(=O)(=O)c2ccc(Oc3ccccc3)cc2)CC1	none (no result: KCC2 mod, ROMK mod) | ROMK retest 0.067
CSc1ccc(/C=C(\NC(=O)c2ccccc2)C(=O)NN)cc1	none (no result: ROMK mod, WT yeast gro inh) | ROMK retest inactive
COc1ccc(-n2c(O)c(/C=N/NS(=O)(=O)c3cc(C)ccc3C)c3ccccc3c2=O)cc1OC	none (no result: ROMK mod)
CC(=O)n1cc(N(C(=O)CCl)c2ccccc2)c2ccccc21	ROMK mod -2.8 (no result: WT yeast gro inh) | ROMK retest inconclusive
O=C(/C=C/c1ccco1)Nc1ccccn1	ROMK mod 1.8 | ROMK retest inactive
Cc1ccc2c(c1)c1c3n2CCCNC3CCC1 (stereo not drawn)	ROMK mod -2.1 | ROMK retest 0.06
CCCN(CCO)Cc1ccc(Cl)c(Cl)c1	none (no result: ROMK mod)
CC1(C)NC(=O)N(CC(O)COc2ccccc2C(=O)Nc2ccccc2)C1=O (stereo not drawn)	none
O=C(c1cc(-c2ccccc2)n[nH]1)N1CCc2c([nH]c3ccccc23)C1c1ccccn1 (stereo not drawn)	none
O=C(COC(=O)Cc1ccc(Cl)cc1)Nc1cc(S(=O)(=O)N2CCOCC2)ccc1N1CCCC1	ROMK mod -4.32 | ROMK retest 0.0608
COc1ccccc1NC(=O)CCSc1nnnn1C	none (no result: ROMK mod) | ROMK retest inactive
COc1cc2c(cc1OC)CN(CCC(=O)c1ccc(Br)cc1)CC2	ROMK mod -4 | ROMK retest inconclusive
COC(=O)[C@@]1(Cc2ccccc2)[C@@H]2C(=CC(=O)[C@H]2CC(=O)C(=O)N(C)C)CN1C(=O)c1ccccc1	ROMK mod -4.6 | ROMK retest 0.049
Cc1ccccc1N1C(=O)C(Oc2ccc(Cl)cc2)C1CNCCCOC(C)C (stereo not drawn)	ROMK mod -3.2 | ROMK retest 0.059
O=C(Cc1ccccc1)N(c1ccc(F)cc1)C1C=CS(=O)(=O)C1 (stereo not drawn)	none (no result: KCC2 mod)
Cn1c(=O)n(C)c2cc(NS(=O)(=O)c3ccc4c(c3)CCCC4)ccc21	ROMK mod -2 (no result: KCC2 mod) | ROMK retest inconclusive
CCOc1ccc(C2CC(c3c(O)c4ccccc4oc3=O)=NN2c2ccccc2)cc1OC (stereo not drawn)	ROMK mod -6.6 | ROMK retest 0.028
Cc1cc(/C=N/NC(N)=S)c(C)n1-c1ccc(Cl)c(Cl)c1	none
COc1ccc2nc3c(cc2c1)c(NC(=O)c1cccs1)nn3CC(C)C	none (no result: ROMK mod) | ROMK retest inactive
C=C(C)C(=O)Nc1cccc(C2=NOC3(C2)C[C@@H](C(N)=O)N(C(=O)c2ccc(Cl)cc2)C3)c1 (stereo partly drawn)	none (no result: RBBP9 inh, ROMK mod, WT yeast gro inh)
Oc1c(Br)cc(Br)cc1C=NCc1ccccc1	ROMK mod 3.9 | ROMK retest inconclusive
COc1ccc(CNC(=O)N2CCN(c3ccc(F)cc3)CC2)cc1Cl	ROMK mod -3 | ROMK retest inactive
Cc1ccc(NC(=O)c2ccccc2O)cc1	none (no result: ROMK mod) | ROMK retest 0.065
CCCCOC(=O)Cn1c(=O)c2c(nc3n2CCCCN3c2ccc(C)cc2)n(C)c1=O	none (no result: ROMK mod) | ROMK retest 0.061
CCCCNC(=O)/C(C#N)=C/c1ccc(F)cc1F	ROMK mod -7.8 | ROMK retest 0.046
COc1ccccc1NS(=O)(=O)c1cc(NC(=O)c2[nH]c(C)c(C(C)=O)c2C)ccc1N1CCOCC1	none (no result: ROMK mod, WT yeast gro inh)
CCC(=O)Nc1nc2ccc(NC(=O)c3cc(OC)c(OC)c(OC)c3)cc2s1	none (no result: ROMK mod) | ROMK retest 0.0641
COc1cc(/C=C(/C#N)C(=O)Nc2ccccc2)ccc1OCc1ccc(C(=O)O)cc1	ROMK mod -2.5 | ROMK retest 0.053
CCn1ccnc1CN(C)Cc1cn(-c2ccc(C)cc2)nc1-c1ccc(F)cc1	none (no result: KCC2 mod)
COc1ccc(NC(=O)c2ccsc2NC(C)=O)cc1	none
O=[N+]([O-])c1cc(C(F)(F)F)ccc1N1CCCNCC1	none
CCCCOC(=O)c1ccc(NC(=O)COC(=O)CSc2nc(C)cc(C)n2)cc1	ROMK mod -3.1 | ROMK retest inactive
CCOC(=O)CSc1nc2c(sc(=S)n2-c2ccccc2OC)c(=O)n1Cc1ccco1	none (no result: ROMK mod) | ROMK retest 0.049
CC(C)(C)C(=O)OCc1nc(-c2ccc(F)cc2)cs1	none (no result: ROMK mod, WT yeast gro inh)
CC1(C)CC(=O)C2=C(C1)OC(N)=C(C#N)C2CCc1ccccc1 (stereo not drawn)	ROMK mod -5.07 | ROMK retest inactive
COc1ccccc1C1=NC(c2ccc(C)cc2)N=C1C (stereo not drawn)	ROMK mod -2.7 | ROMK retest inactive
CCOc1cc(/C=N/NC(=O)c2ccc(-c3csc(Nc4ccc(C)cc4)n3)cc2)ccc1OCC(=O)O	ROMK mod 3.3, 14-3-3 Bad inh 75 | ROMK retest inconclusive
CCOP(=O)(OCC)C(C)(C)NC(=O)Nc1ccc(Cl)c(Cl)c1	none (no result: ROMK mod, WT yeast gro inh)
Cc1ccc(-c2cc(-c3ccccc3Cl)c(C#N)c(N)n2)o1	none (no result: ROMK mod)
Brc1ccc(NC2=Nc3ccccc3CC2)cc1	none (no result: ROMK mod) | ROMK retest inactive
COc1ccc(-n2c(SCc3nnc(-c4ccccc4)o3)nnc2-c2ccccc2)cc1	none (no result: ROMK mod) | ROMK retest 0.064
Cc1cn2c(N)c(C=C3C=C(Cl)C(=O)C(Cl)=C3)c(=O)nc2s1	ROMK mod -6.15 | ROMK retest 0.025
